Each block holds one molecule with its values, some of them ahead of it.
Tests used:
[1] = target: Adenosine receptor A2a (Rattus norvegicus) (UniProt P30543); experiment: Displacement of specific [3H]-CGS- 21680 binding at adenosine A2A receptor in rat striatal membranes.; type: cell membranes; parameters: concentration or dose not given beside the values; conditions: Membrane; concentration not given here
[2] = target: T1, Adenosine receptor A1 (Rattus norvegicus) (UniProt P25099); experiment: Displacement of specific [3H](R)-PIA binding at Adenosine A1 receptor from rat brain membranes; type: cell membranes; parameters: concentration or dose not given beside the values; conditions: Membrane; concentration not given here
T1 sequence (whole entry): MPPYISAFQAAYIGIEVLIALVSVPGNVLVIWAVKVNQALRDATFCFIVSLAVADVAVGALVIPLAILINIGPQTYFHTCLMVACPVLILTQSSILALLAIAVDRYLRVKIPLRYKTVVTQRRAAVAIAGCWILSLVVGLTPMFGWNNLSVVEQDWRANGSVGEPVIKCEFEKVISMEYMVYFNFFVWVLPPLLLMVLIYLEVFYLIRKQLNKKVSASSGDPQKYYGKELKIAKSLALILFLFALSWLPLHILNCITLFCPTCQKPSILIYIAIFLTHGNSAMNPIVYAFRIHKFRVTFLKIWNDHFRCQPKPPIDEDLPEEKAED

[3] = target: T2, Adenosine receptor A3 (Homo sapiens) (UniProt P0DMS8); experiment: Displacement of [125I]AB-MECA binding at human Adenosine A3 receptor at 10e-7 M
T2 sequence (whole entry): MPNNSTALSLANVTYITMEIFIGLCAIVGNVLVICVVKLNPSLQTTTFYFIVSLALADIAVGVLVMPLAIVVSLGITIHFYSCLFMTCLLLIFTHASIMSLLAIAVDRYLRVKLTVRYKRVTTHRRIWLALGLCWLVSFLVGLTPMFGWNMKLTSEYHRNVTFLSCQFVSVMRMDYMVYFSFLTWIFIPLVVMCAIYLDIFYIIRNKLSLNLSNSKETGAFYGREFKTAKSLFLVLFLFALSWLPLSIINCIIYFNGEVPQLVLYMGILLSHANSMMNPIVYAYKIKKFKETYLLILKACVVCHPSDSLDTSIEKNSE
Method in brief: (§1)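 Nonspecific binding defined with 100 µM (R)-PIA. Compounds dissolved in DMSO, ≤2% in assay. Stopped by rapid filtration over GF/B filters with three buffer rinses; result given as % specific binding displaced at the stated concentration.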

[4] = target: Adenosine receptor A2a (Rattus norvegicus) (UniProt P30543); experiment: Displacement of specific [3H]-CGS- 21680 binding at Adenosine A2A receptor in rat striatal membranes at the concentration of 10e-4 M; type: cell membranes; conditions: Membrane
Method in brief: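 [3H]CGS 21680 binding to rat striatal membranes, with adenosine deaminase (3 units/mL) during preparation, 30 min 30 °C preincubation and incubation. Reported as % of specific binding displaced at 10^-4 M.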

Adenosine receptor A1 = target: T3, Adenosine receptor A1 (Rattus norvegicus, UniProt P25099); experiment: Displacement of specific [3H](R)-PIA binding at adenosine A1 receptor from rat brain membranes.; type: cell membranes, Membrane
T3 sequence (P25099 whole entry): T1 sequence (whole entry)

Adenosine receptor A3 = target: T4, Adenosine receptor A3 (Homo sapiens, UniProt P0DMS8); experiment: Displacement of specific [125I]AB-MECA binding at human adenosine A3 receptor.
T4 sequence (P0DMS8 whole entry): T2 sequence (whole entry)

[5] = target: T1, Adenosine receptor A1 (Rattus norvegicus); experiment: Displacement of specific [3H](R)-PIA binding at Adenosine A1 receptor from rat brain membranes at the concentration of 10e-4 M; type: cell membranes; conditions: Membrane
Method in brief: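 [3H](R)-PIA binding to rat cerebral cortex membranes with adenosine deaminase (3 units/mL) present in preparation, 30 min 30 °C preincubation and incubation. Result given as % of specific binding displaced at 10^-4 M.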

Adenosine receptor A2a = Adenosine receptor A2a (Rattus norvegicus, UniProt P30543); experiment: Displacement of specific [3H]-CGS- 21680 binding at Adenosine A2A receptor in rat striatal membranes.; type: cell membranes, Membrane
[6] = target: T2, Adenosine receptor A3 (Homo sapiens); experiment: Displacement of [125I]AB-MECA binding at human Adenosine A3 receptor at 10e-5 M; method in brief: as §1
Homo sapiens = species: Homo sapiens; experiment: Selectivity ratio measured as the Ki value of rat A1 receptor to that of hA3 receptor.

Chain of Adenosine receptor A2a (P30543 whole entry): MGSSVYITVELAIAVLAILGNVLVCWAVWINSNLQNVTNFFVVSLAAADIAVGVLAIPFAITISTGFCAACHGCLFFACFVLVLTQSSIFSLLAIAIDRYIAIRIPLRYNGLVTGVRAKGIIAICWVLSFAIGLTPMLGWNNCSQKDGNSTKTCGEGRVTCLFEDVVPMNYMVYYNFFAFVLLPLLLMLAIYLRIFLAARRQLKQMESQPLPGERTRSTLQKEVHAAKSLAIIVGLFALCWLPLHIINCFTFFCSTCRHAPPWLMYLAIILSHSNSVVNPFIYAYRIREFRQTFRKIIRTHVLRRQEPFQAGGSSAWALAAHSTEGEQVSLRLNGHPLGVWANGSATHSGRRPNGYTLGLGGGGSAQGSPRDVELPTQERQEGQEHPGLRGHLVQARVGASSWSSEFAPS
Chain of Adenosine receptor A2a (Rattus norvegicus) (P30543 whole entry): as above

SMILES: CCOC(=O)C1=C(c2ccccc2)N=C(C)/C(=C(/O)OCC)C1C#Cc1ccc([N+](=O)[O-])cc1 (centres undefined)
inhibition [1]: 24%

SMILES: CCO/C(O)=C1\C(C)=NC(c2ccccc2)=C(C(=O)OCc2cccc(I)c2)C1C#Cc1ccccc1 (centres undefined)
inhibition [2]: 14%
inhibition [1]: 19%

SMILES: CCOC(=O)C1=C(c2ccccc2)N=C(C)/C(=C(/O)OCC)C1c1ccccn1 (centres undefined)
inhibition [1]: 25%

SMILES: CCOC(=O)C1=C(c2ccccc2)N=C(C)/C(=C(/O)OCC)C1c1ccccc1 (centres undefined)
Displacement [4]: < 10%

SMILES: CCO/C(O)=C1\C(C)=NC(c2ccccc2)=C(C(=O)OCC(OC)c2ccccc2)C1C#Cc1ccccc1 (centres undefined)
inhibition [1]: 33%

SMILES: CCO/C(O)=C1\C(C)=NC(c2ccccc2)=C(C(=O)SCC)C1C#Cc1ccccc1 (centres undefined)
inhibition [1]: 17%

SMILES: CCOC(=O)C1=C(c2ccccc2)NC(C)=C(C(C)=O)C1C#Cc1ccccc1 (centres undefined)
inhibition [1]: 17%

SMILES: CCO/C(O)=C1\C(C)=NC(c2ccccc2)=C(C(=O)OCC[Si](C)(C)C)C1C#Cc1ccccc1 (centres undefined)
inhibition [1]: 18%

SMILES: CCOC(=O)C1=C(c2ccccc2)N=C(C)/C(=C(/O)OCc2ccccc2)C1C#Cc1ccccc1 (centres undefined)
inhibition [2]: 24%
Displacement [4]: < 10%

SMILES: CCO/C(O)=C1\C(C)=NC(c2ccccc2)=C(C(=O)OCc2cccc(C)c2)C1C#Cc1ccccc1 (centres undefined)
Displacement [5]: < 10%
inhibition [1]: 16%

SMILES: CCO/C(O)=C1\C(C)=NC(c2ccccc2)=C(C(=O)OCc2ccc(C(F)(F)F)cc2)C1C#Cc1ccccc1 (centres undefined)
inhibition [2]: 32%
inhibition [1]: 15%

SMILES: CCCO/C(O)=C1\C(C)=NC(c2ccccc2)=C(C(=O)OCc2ccccc2)C1C#Cc1ccccc1 (centres undefined)
inhibition [2]: 21%
inhibition [1]: 16%

SMILES: CCOC(=O)C1=C(c2ccccc2)N=C(C)/C(=C(/O)SCC)C1C#Cc1ccccc1 (centres undefined)
Ki (Adenosine receptor A2a): 5.15 µM

SMILES: CCOC(=O)C1=C(c2ccccc2)N=C(C)/C(=C(/O)OCC)C1c1cccs1 (centres undefined)
inhibition [1]: 36%

SMILES: CCO/C(O)=C1\C(C)=NC(c2ccccc2)=C(C(=O)OCc2ccc(C(=O)OCC(Cl)(Cl)Cl)cc2)C1C#Cc1ccccc1 (centres undefined)
inhibition [2]: 33%
inhibition [1]: 11%

SMILES: CCO/C(O)=C1\C(C)=NC(c2ccccc2)=C(C(=O)OCc2cc(C(F)(F)F)cc(C(F)(F)F)c2)C1C#Cc1ccccc1 (centres undefined)
Displacement [5]: < 10%
inhibition [1]: 29%

SMILES: CCNC(=O)C1=C(c2ccccc2)N=C(C)/C(=C(/O)OCC)C1C#Cc1ccccc1 (centres undefined)
inhibition [1]: 47%

SMILES: CCOC(=O)C1=C(c2ccccc2)N=C(C)/C(=C(/O)OCC)C1c1ccncc1 (centres undefined)
Ki (Adenosine receptor A2a): 44.7 µM

SMILES: CCO/C(O)=C1\C(CC)=NC(c2ccccc2)=C(C(=O)OCc2ccccc2)C1C#Cc1ccccc1 (centres undefined)
inhibition [2]: 25%
Displacement [4]: < 10%

SMILES: CCOCN1C(C)=C(C(=O)OCC)C(C#Cc2ccccc2)C(C(=O)OCC[Si](C)(C)C)=C1c1ccccc1 (centres undefined)
inhibition [2]: 13%
inhibition [1]: 19%

SMILES: CCNC(=O)C1=C(c2ccccc2)N(COCC)C(C)=C(C(=O)OCC)C1C#Cc1ccccc1 (centres undefined)
inhibition [1]: 35%

SMILES: CCOC(=O)C1=C(C(F)(F)F)N=C(C)/C(=C(/O)OCC)C1C#Cc1ccccc1 (centres undefined)
inhibition [1]: 25%

SMILES: CCOC(=O)C1=C(c2ccccc2)N=C(C)/C(=C(/O)OCC)C1c1cc2ccccc2o1 (centres undefined)
Displacement [4]: < 10%

The next lines start with the values.

Displacement [3]: < 10%
inhibition [2]: 68%
inhibition [1]: 39%
SMILES: CCO/C(O)=C1\C(C)=NC(c2ccccc2)=C(C(=O)OCc2ccc(C(=O)NCCN)cc2)C1C#Cc1ccccc1 (centres undefined)

inhibition [1]: 20%
SMILES: CCOC(=O)C1=C(c2ccccc2)N=C(C)/C(=C(/O)OC(C)(C)C)C1C#Cc1ccccc1 (centres undefined)

inhibition [1]: 26%
SMILES: CCOC(=O)C1=C(c2ccccc2)N=C(C)/C(=C(/O)OCC)C1C#Cc1ccccc1 (centres undefined)

Ki (Adenosine receptor A1): 19.1 µM
inhibition [1]: 36%
Ki (Adenosine receptor A3): > 100 µM
SMILES: CCOCN1C(C)=C(C(=O)OCC)C(C#Cc2ccccc2)C(C(=O)O)=C1c1ccccc1 (centres undefined)

Displacement [5]: < 10%
inhibition [1]: 17%
SMILES: CCO/C(O)=C1\C(C)=NC(c2ccccc2)=C(C(=O)OCc2ccc(C)cc2)C1C#Cc1ccccc1 (centres undefined)

inhibition [1]: 40%
SMILES: CCOC(=O)C1=C(c2ccccc2)N=C(C)/C(=C(/O)OCC)C1c1cccnc1 (centres undefined)

Ki (Adenosine receptor A2a): > 100 µM
Ki (Adenosine receptor A1): 100 µM
SMILES: Cc1ccc(-c2oc3ccc(Cl)cc3c(=O)c2Cl)c(OC(C)C)c1

Displacement [5]: < 10%
inhibition [1]: 15%
SMILES: C=CCO/C(O)=C1\C(C)=NC(c2ccccc2)=C(C(=O)OCC)C1/C=C/c1ccc([N+](=O)[O-])cc1 (centres undefined)

Displacement [4]: < 10%
SMILES: CCO/C(O)=C1\C(C)=NC(c2ccccc2)=C(C(=O)OCc2ccccc2)C1C#Cc1ccccc1 (centres undefined)

inhibition [2]: 28.2%
Displacement [4]: < 10%
SMILES: CCO/C(O)=C1\C(C)=NC(c2ccccc2)=C(C(=O)OCc2cccc([N+](=O)[O-])c2)C1C#Cc1ccccc1 (centres undefined)

inhibition [2]: 16%
inhibition [1]: 13%
SMILES: CCO/C(O)=C1\C(C)=NC(c2ccccc2)=C(C(=O)OCc2ccccc2C)C1C#Cc1ccccc1 (centres undefined)

inhibition [2]: 41%
Displacement [4]: < 10%
SMILES: CCOC(=O)C1=C(c2ccccc2)N=C(C)/C(=C(/O)OCC)C1C#Cc1cccc(C)c1 (centres undefined)

Displacement [6]: < 10%
inhibition [1]: 16%
SMILES: CCO/C(O)=C1\C(C)=NC(c2ccccc2)=C(C(=O)O)C1C#Cc1ccccc1 (centres undefined)

Displacement [5]: < 10%
Displacement [4]: < 10%
SMILES: CCO/C(O)=C1\C(C)=NC(c2ccccc2)=C(C(=O)OCCc2ccccc2)C1C#Cc1ccccc1 (centres undefined)

inhibition [1]: 27%
SMILES: CCO/C(O)=C1\C(C)=NC(c2ccccc2)=C(C(=O)OC(C)(C)C)C1C#Cc1ccccc1 (centres undefined)

Displacement [5]: < 10%
inhibition [1]: 27%
SMILES: CCOC(=O)C1=C(C)N(COC)C(c2ccccc2)=C(C(=O)OCC[Si](C)(C)C)C1C#Cc1ccccc1 (centres undefined)

inhibition [1]: 25%
SMILES: CCOC(=O)C1=C(C)N=C(C)/C(=C(/O)OCC)C1c1cccs1 (centres undefined)

Displacement [5]: < 10%
Displacement [4]: < 10%
SMILES: CCO/C(O)=C1\C(C)=NC(c2ccccc2)=C(C(=O)OCCCc2ccccc2)C1C#Cc1ccccc1 (centres undefined)

inhibition [1]: 19%
SMILES: CCNC(=O)C1=C(C)NC(c2ccccc2)=C(C(=O)OCC)C1C#Cc1ccccc1 (centres undefined)

inhibition [1]: 26%
SMILES: CCOC(=O)C1=C(c2ccccc2)N=C(C)/C(=C(/O)OCC)C1/C=C/c1ccc(N)cc1 (centres undefined)

Selectivity ratio (Homo sapiens): 5.7
SMILES: CCOC(=O)C1=C(C)NC(C)=C(C(=O)OC)C1C#Cc1ccccc1 (centres undefined)

inhibition [2]: 29%
Displacement [4]: < 10%
SMILES: CCO/C(O)=C1\C(C)=NC(c2ccccc2)=C(C(=O)OCc2ccc([N+](=O)[O-])cc2)C1C#Cc1ccccc1 (centres undefined)

inhibition [1]: 22%
SMILES: CCOC(=O)C1=C(c2ccccc2)N=C2CCCC(O)=C2C1C#Cc1ccccc1 (centres undefined)

inhibition [1]: 45%
SMILES: CCOC(=O)C1=C(c2ccccc2)N=C(C)/C(=C(/O)OCC)C1c1ccco1 (centres undefined)

Ki (Adenosine receptor A3): 0.013 µM
SMILES: COC(=O)C1=C2C=CN(C)C=C2c2nc(-c3ccccc3)nn2C1

inhibition [2]: 20%
inhibition [1]: 40%
SMILES: CCO/C(O)=C1\C(C)=NC(c2ccccc2)=C(C(=O)OCc2cc([N+](=O)[O-])cc([N+](=O)[O-])c2)C1C#Cc1ccccc1 (centres undefined)

Source: ChEMBL document CHEMBL1130115 (J Med Chem, 1997)
